Laboratory results taken from ChEMBL document CHEMBL1926593, “Studies on the synthesis and antibacterial activity of 3,6-disubstituted 1,2,4-triazolo[3,4-b]1,3,4-thiadiazoles” (2012).
Converted amounts (≈) assume the structure as drawn. The source made the active and inactive calls. The calls are words filed in the database; no cut-off is given here.

How the values were obtained:
[1] = test system: Staphylococcus epidermidis; assay: Antibacterial activity against drug-sensitive Staphylococcus epidermidis ATCC 12228 by broth microdilution method; format: functional
Summary of the method: (§1)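 Broth microdilution per CLSI recommendation. MIC is the lowest concentration with no visible growth. MBC is the lowest concentration giving >99.9% reduction in CFU of the initial inoculum. Ampicillin, cefuroxime and vancomycin served as reference agents.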

Bacillus cereus [2] = assay: Antibacterial activity against drug-sensitive Bacillus cereus ATCC 10876 by broth microdilution method; format: functional; summary of the method: as §1
Staphylococcus aureus [3] = assay: Antibacterial activity against drug-sensitive Staphylococcus aureus ATCC 6538 by broth microdilution method; format: functional; summary of the method: as §1
Staphylococcus aureus [4] = assay: Antibacterial activity against drug-sensitive Staphylococcus aureus ATCC 25923 by broth microdilution method; format: functional; summary of the method: as §1
Bacillus subtilis [5] = assay: Antibacterial activity against drug-sensitive Bacillus subtilis ATCC 6633 by broth microdilution method; format: functional; summary of the method: as §1
Micrococcus luteus = assay: Antibacterial activity against drug-sensitive Micrococcus luteus ATCC 10240 by broth microdilution method; format: functional; summary of the method: as §1
Staphylococcus aureus [6] = assay: Ratio of MBC to MIC for methicillin-resistant Staphylococcus aureus ATCC 14001; format: functional
Summary of the method: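 Broth microdilution following CLSI recommendations. MIC was the lowest concentration with no visible growth. MBC was the lowest concentration giving a >99.9% reduction in CFU relative to the initial inoculum. The ratio was taken from these two values.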

Bacillus subtilis [7] = assay: Ratio of ampicillin MIC to compound MIC for drug-sensitive Bacillus subtilis ATCC 6633 by broth microdilution method; format: functional
Bacillus cereus [8] = assay: Ratio of ampicillin MIC to compound MIC for drug-sensitive Bacillus cereus ATCC 10876 by broth microdilution method; format: functional
Bacillus cereus [9] = assay: Ratio of cefuroxime MIC to compound MIC for drug-sensitive Bacillus cereus ATCC 10876 by broth microdilution method; format: functional
Staphylococcus aureus [10] = assay: Antibacterial activity against methicillin-resistant Staphylococcus aureus ATCC 14001 by broth microdilution method; format: functional
Summary of the method: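 Broth microdilution following CLSI recommendations. MIC was read as the lowest concentration giving no visible growth. Ampicillin, cefuroxime and vancomycin were the reference antibacterials.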

Pseudomonas aeruginosa = assay: Antibacterial activity against drug-sensitive Pseudomonas aeruginosa ATCC 9027 by broth microdilution method; format: functional, organism-based; summary of the method: as §1
Escherichia coli = assay: Antibacterial activity against drug-sensitive Escherichia coli ATCC 25922 by broth microdilution method; format: functional, organism-based; summary of the method: as §1
Proteus mirabilis = assay: Antibacterial activity against drug-sensitive Proteus mirabilis ATCC 12453 by broth microdilution method; format: functional, organism-based; summary of the method: as §1
Klebsiella pneumoniae = assay: Antibacterial activity against drug-sensitive Klebsiella pneumoniae ATCC 13883 by broth microdilution method; format: functional, organism-based; summary of the method: as §1

Structure (SMILES) | MIC [1] | MIC (Bacillus cereus [2]) | MIC (Staphylococcus aureus [3]) | MIC (Staphylococcus aureus [4]) | MIC (Bacillus subtilis [5]) | MIC (Micrococcus luteus) | Ratio (Staphylococcus aureus [6]) | Ratio (Bacillus subtilis [7]) | Ratio (Bacillus cereus [8]) | MBC [1] | MBC (Bacillus cereus [2]) | MBC (Staphylococcus aureus [10]) | MIC (Staphylococcus aureus [10]) | Activity (Pseudomonas aeruginosa) | Activity (Escherichia coli) | MBC (Staphylococcus aureus [3]) | Activity (Proteus mirabilis) | MBC (Staphylococcus aureus [4]) | MBC (Bacillus subtilis [5]) | Activity (Klebsiella pneumoniae) | further results
CO/N=C(\C(=O)N[C@@H]1C(=O)N2C(C(=O)O)=C(COC(N)=O)CS[C@H]12)c1ccco1 [CEFUROXIME] | 0.24 mg/L (≈ 0.566 µM) | 31.2 mg/L (≈ 73.6 µM) | 0.98 mg/L (≈ 2.31 µM) | 0.49 mg/L (≈ 1.15 µM) | 15.6 mg/L (≈ 36.8 µM) | 0.98 mg/L (≈ 2.31 µM) | – | – | – | – | – | – | – | – | – | – | – | – | – | – | –
Brc1ccc(Nc2nn3c(-c4ccccc4)nnc3s2)cc1 | 0.49 mg/L (≈ 1.32 µM) | 15.6 mg/L (≈ 42 µM) | 15.6 mg/L (≈ 42 µM) | 0.98 mg/L (≈ 2.63 µM) | 0.98 mg/L (≈ 2.63 µM) | 3.91 mg/L (≈ 10.5 µM) | 8 | 16 | 4 | 0.98 mg/L (≈ 2.63 µM) | 15.6 mg/L (≈ 42 µM) | 62.5 mg/L (≈ 168 µM) | 7.81 mg/L (≈ 21 µM) | inactive | inactive | 125 mg/L (≈ 336 µM) | inactive | 31.2 mg/L (≈ 83.9 µM) | 1.91 mg/L (≈ 5.13 µM) | inactive | Ratio (Bacillus cereus [9]): 2; MBC (Micrococcus luteus): 7.81 mg/L (≈ 21 µM)
Clc1ccc(-c2nnc3sc(Nc4ccc(Br)cc4)nn23)cc1 | 1.95 mg/L (≈ 4.79 µM) | 15.6 mg/L (≈ 38.4 µM) | 0.98 mg/L (≈ 2.41 µM) | 1.95 mg/L (≈ 4.79 µM) | 1.95 mg/L (≈ 4.79 µM) | 15.6 mg/L (≈ 38.4 µM) | 16 | 8 | 4 | 1.95 mg/L (≈ 4.79 µM) | 15.6 mg/L (≈ 38.4 µM) | 125 mg/L (≈ 307 µM) | 7.81 mg/L (≈ 19.2 µM) | inactive | inactive | 31.2 mg/L (≈ 76.8 µM) | inactive | 31.2 mg/L (≈ 76.8 µM) | 1.95 mg/L (≈ 4.79 µM) | inactive | Ratio (Bacillus cereus [9]): 2; MBC (Micrococcus luteus): 15.6 mg/L (≈ 38.4 µM)
Clc1ccccc1-c1nnc2sc(Nc3ccc(Br)cc3)nn12 | 0.98 mg/L (≈ 2.41 µM) | 7.81 mg/L (≈ 19.2 µM) | 7.81 mg/L (≈ 19.2 µM) | 1.95 mg/L (≈ 4.79 µM) | 1.95 mg/L (≈ 4.79 µM) | 7.81 mg/L (≈ 19.2 µM) | 8 | 8 | 8 | 3.91 mg/L (≈ 9.61 µM) | 15.6 mg/L (≈ 38.4 µM) | 15.6 mg/L (≈ 38.4 µM) | 1.95 mg/L (≈ 4.79 µM) | inactive | inactive | 62.5 mg/L (≈ 154 µM) | inactive | 15.6 mg/L (≈ 38.4 µM) | 15.6 mg/L (≈ 38.4 µM) | inactive | MBC (Micrococcus luteus): 7.81 mg/L (≈ 19.2 µM)
Clc1ccc(Nc2nn3c(-c4ccccc4)nnc3s2)cc1 | 0.98 mg/L (≈ 2.99 µM) | 15.6 mg/L (≈ 47.7 µM) | 15.6 mg/L (≈ 47.7 µM) | 3.91 mg/L (≈ 11.9 µM) | 1.95 mg/L (≈ 5.95 µM) | 7.81 mg/L (≈ 23.8 µM) | 32 | 8 | 4 | 3.91 mg/L (≈ 11.9 µM) | 15.6 mg/L (≈ 47.7 µM) | 62.5 mg/L (≈ 191 µM) | 1.95 mg/L (≈ 5.95 µM) | inactive | inactive | 31.2 mg/L (≈ 95.3 µM) | inactive | 31.2 mg/L (≈ 95.3 µM) | 7.81 mg/L (≈ 23.8 µM) | inactive | Ratio (Bacillus cereus [9]): 2; MBC (Micrococcus luteus): 15.6 mg/L (≈ 47.7 µM)
